Calls of active or inactive are those of the source. The rule behind the calls is not given here.
Legend:
Mus musculus [1] = assay: Anticonvulsant activity in ip dosed albino CF1 mouse assessed as minimum drug concentration required for inhibition of maximal electroshock-induced seizure in half or more of mouse after 4 hrs by MES test; type: functional
Outline: (§1)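 Male CF-1 albino mice (18-25 g), groups of 4. Compound suspended in 0.5% methyl cellulose-water or PEG, given i.p. at 30, 100 and 300 mg/kg. Seizures induced by maximal electroshock (MES) or subcutaneous pentylenetetrazole (scPTZ), tested 0.5 and 4 h after dosing.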

Mus musculus [2] = assay: Anticonvulsant activity in ip dosed albino CF1 mouse assessed as minimum drug concentration required for inhibition of maximal electroshock-induced seizure in half or more of mouse after 0.5 hrs by MES test; type: functional; outline: as §1
Mus musculus [3] = assay: Neurotoxicity in ip dosed albino CF1 mouse assessed as minimum drug concentration required for motor impairment in half or more of mouse after 4 hrs by rotarod test; type: toxicity, organism-based; settings: in vivo
Outline: (§2)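 Motor impairment was tested on a rotorod in mice trained to stay on a rod of 3.2 cm diameter turning at 10 rev/min. Compound given i.p. at 30, 100 or 300 mg/kg, groups of 4, read at 0.5 and 4 h. Neurotoxicity was scored as failure to keep balance for at least 1 min in each of three trials. Value is the minimum dose affecting half or more of the animals.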

Mus musculus [4] = assay: Anticonvulsant activity in ip dosed albino CF1 mouse assessed as minimum drug concentration required for inhibition of pentylenetetrazole-induced seizures in half or more of mouse after 0.5 hrs by scPTZ test; type: functional; outline: as §1
Mus musculus [5] = assay: Neurotoxicity in ip dosed albino CF1 mouse assessed as minimum drug concentration required for motor impairment in half or more of mouse after 0.5 hrs by rotarod test; type: toxicity, organism-based; settings: in vivo; outline: as §2
Rattus norvegicus = assay: Sedative-hypnotic activity in phenobarbitone-activated albino Sprague-Dawley rat assessed as increase in sleeping time at 100 mg/kg pretreated for 30 mins before phenobarbitone sodium challenge relative to control; type: functional
Outline: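 Compound dissolved in PEG and given at 100 mg/kg to groups of six animals. Phenobarbitone sodium was injected 30 min later. Sleep duration was recorded in minutes (mean ± SEM) and expressed as % increase over a phenobarbitone-only control.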

Mus musculus [6] = assay: Anticonvulsant activity in albino CF1 mouse assessed as inhibition of pentylenetetrazole-induced seizures in half or more of mouse at 300 mg/kg, ip after 4 hrs by scPTZ test; type: functional, organism-based; set-up: dose 300 mg/kg; outline: as §1
Mus musculus [7] = assay: Anticonvulsant activity in albino CF1 mouse assessed as minimum inhibition of maximal electroshock-induced seizure in half or more of mouse at 300 mg/kg, ip after 4 hrs by MES test; type: functional, organism-based; set-up: dose 300 mg/kg; outline: as §1
Mus musculus [8] = assay: Neurotoxicity in albino CF1 mouse assessed as motor impairment at 300 mg/kg, ip after 4 hrs by rotarod test; type: toxicity, organism-based; set-up: dose 300 mg/kg, route intraperitoneal; settings: in vivo; outline: as §2
Mus musculus [9] = assay: Anticonvulsant activity in albino CF1 mouse assessed as inhibition of pentylenetetrazole-induced seizures in half or more of mouse at 300 mg/kg, ip after 0.5 hrs by scPTZ test; type: functional, organism-based; set-up: dose 300 mg/kg; outline: as §1
Mus musculus [10] = assay: Anticonvulsant activity in albino CF1 mouse assessed as minimum inhibition of maximal electroshock-induced seizure in half or more of mouse at 300 mg/kg, ip after 0.5 hrs by MES test; type: functional, organism-based; set-up: dose 300 mg/kg; outline: as §1
Mus musculus [11] = assay: Neurotoxicity in albino CF1 mouse assessed as motor impairment at 300 mg/kg, ip after 0.5 hrs by rotarod test; type: toxicity, organism-based; set-up: dose 300 mg/kg, route intraperitoneal; settings: in vivo; outline: as §2

Structure (SMILES)	Activity (Mus musculus [1]) [mg/kg]	Activity (Mus musculus [2]) [mg/kg]	Activity (Mus musculus [3]) [mg/kg]	Activity (Mus musculus [4]) [mg/kg]	Activity (Mus musculus [5]) [mg/kg]	Activity (Rattus norvegicus) [%]	Activity (Mus musculus [6])	Activity (Mus musculus [7])	Activity (Mus musculus [8])	Activity (Mus musculus [9])	Activity (Mus musculus [10])	Activity (Mus musculus [11])
CCOc1ccc(Nc2nsc(=O)n2-c2ccc(OCC)cc2)cc1	300	100	300	300	300	67.1	inactive					
O=c1snc(Nc2cccnc2)n1-c1cccnc1		300			100		inactive	inactive	Non-toxic	inactive		
c1cc(Nc2nsc(Nc3ccncc3)n2)ccn1		300			100		inactive	inactive	Non-toxic	inactive		
c1ccc2c(Nc3nsc(Nc4cccc5ccccc45)n3)cccc2c1	300	100			300	22.7	inactive		Non-toxic	inactive		
NC(=O)N1c2ccccc2C=Cc2ccccc21 [CARBAMAZEPINE]		30	300	100	100		inactive	inactive				
O=c1snc(Nc2ccncc2)n1-c1ccncc1		300			100		inactive	inactive	Non-toxic	inactive		
c1cncc(Nc2nsc(Nc3cccnc3)n2)c1		300			100		inactive	inactive	Non-toxic	inactive		
Fc1ccc(Nc2nsc(Nc3ccc(F)cc3)n2)cc1	300	100			100		inactive		Non-toxic	inactive		
O=c1snc(Nc2ccc(F)cc2)n1-c1ccc(F)cc1		100			300	17.7	inactive	inactive	Non-toxic	inactive		
CCOc1ccc(Nc2nsc(Nc3ccc(OCC)cc3)n2)cc1	300	100	300		300	36.7	inactive			inactive		
O=c1snc(Nc2ccccn2)n1-c1ccccn1		300			100		inactive	inactive	Non-toxic	inactive		
O=C1NC(=O)C(c2ccccc2)(c2ccccc2)N1 [PHENYTOIN]	100	30	100		100		inactive			inactive		
c1cnc(Nc2nsc(Nc3ncccn3)n2)nc1					300	59.5	inactive	inactive	Non-toxic	inactive	inactive	
c1ccc(Nc2nsc(Nc3ccccn3)n2)nc1		300			100		inactive	inactive	Non-toxic	inactive		
O=c1snc(Nc2ncccn2)n1-c1ncccn1		300					inactive	inactive	Non-toxic	inactive		Non-toxic
O=c1snc(Nc2cccc3ccccc23)n1-c1cccc2ccccc12	300	100			300	16.4	inactive		Non-toxic	inactive		

From ChEMBL document CHEMBL1138557, “Synthesis and anticonvulsant activity of some substituted 1,2,4-thiadiazoles” (Eur J Med Chem, 2009)
